# Test system: U2OS
# Test: Multiplex assay against U2OS
# Type: toxicity, cell-based
# Conditions: human
# Summary of the method: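 Per cents of healthy-nucleus cells form the tubulin, mitochondrial-mass and membrane-permeability phenotype values. Live cells were stained at seeding with Hoechst33342, BioTracker Green Microtubule Cytoskeleton Dye, MitoTracker Red and Annexin V Alexa Fluor 680. After compound addition they were imaged on a CQ1 microscope at 37°C and 5% CO2, and CellPathfinder machine-learning gating split them into Hoechst high-intensity objects or normal cells, normal cells into healthy, pyknosed or fragmented nuclei, and pyknosed cells into mitotic or apoptotic.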
# [1] = 12 h, 1 µM, compound concentration 1 uM, replicate 1
# [2] = 12 h, 1 µM, compound concentration 1 uM, replicate 2
# [3] = 12 h, 10 µM, compound concentration 10 uM, replicate 1
# [4] = 12 h, 10 µM, compound concentration 10 uM, replicate 2
# [5] = 24 h, 1 µM, compound concentration 1 uM, replicate 1
# [6] = 24 h, 1 µM, compound concentration 1 uM, replicate 2
# [7] = 24 h, 10 µM, compound concentration 10 uM, replicate 1
# [8] = 24 h, 10 µM, compound concentration 10 uM, replicate 2
# [9] = 48 h, 1 µM, compound concentration 1 uM, replicate 1
# [10] = 48 h, 1 µM, compound concentration 1 uM, replicate 2
# [11] = 48 h, 10 µM, compound concentration 10 uM, replicate 1
# [12] = 48 h, 10 µM, compound concentration 10 uM, replicate 2
smiles,measurement,setting,value
OCCCNc1cc(-c2ccnc(Nc3cccc(Cl)c3)n2)ccn1,Population Apoptotic (%),[1],88%
same,Population Fragmented Nuclei (%),[1],38%
same,Population Healthy Nuclei (%),[1],52%
same,Population Hoechst High Intensity Objects (%),[1],3%
same,Population Membrane Permeable-Phenotype (%),[1],8%
same,Population Mitochondria Different-Phenotype (%),[1],4%
same,Population Mitotic Cells (%),[1],11%
same,Population Normal (%),[1],97%
same,Population Pyknosed Nuclei (%),[1],9%
same,Population Tubulin-Different-Phenotype (%),[1],4%
same,Total Cell Count,[1],200
same,Population Apoptotic (%),[2],80%
same,Population Fragmented Nuclei (%),[2],27%
same,Population Healthy Nuclei (%),[2],51%
same,Population Hoechst High Intensity Objects (%),[2],5%
same,Population Membrane Permeable-Phenotype (%),[2],10%
same,Population Mitochondria Different-Phenotype (%),[2],18%
same,Population Mitotic Cells (%),[2],20%
same,Population Normal (%),[2],94%
same,Population Pyknosed Nuclei (%),[2],20%
same,Population Tubulin-Different-Phenotype (%),[2],5%
same,Total Cell Count,[2],76
same,Population Apoptotic (%),[3],85%
same,Population Fragmented Nuclei (%),[3],37%
same,Population Healthy Nuclei (%),[3],56%
same,Population Hoechst High Intensity Objects (%),[3],4%
same,Population Membrane Permeable-Phenotype (%),[3],46%
same,Population Mitochondria Different-Phenotype (%),[3],36%
same,Population Mitotic Cells (%),[3],14%
same,Population Normal (%),[3],95%
same,Population Pyknosed Nuclei (%),[3],6%
same,Population Tubulin-Different-Phenotype (%),[3],46%
same,Total Cell Count,[3],237
same,Population Apoptotic (%),[4],91%
same,Population Fragmented Nuclei (%),[4],24%
same,Population Healthy Nuclei (%),[4],64%
same,Population Hoechst High Intensity Objects (%),[4],10%
same,Population Membrane Permeable-Phenotype (%),[4],47%
same,Population Mitochondria Different-Phenotype (%),[4],51%
same,Population Mitotic Cells (%),[4],8%
same,Population Normal (%),[4],89%
same,Population Pyknosed Nuclei (%),[4],11%
same,Population Tubulin-Different-Phenotype (%),[4],61%
same,Total Cell Count,[4],118
same,Population Apoptotic (%),[5],96%
same,Population Fragmented Nuclei (%),[5],43%
same,Population Healthy Nuclei (%),[5],43%
same,Population Hoechst High Intensity Objects (%),[5],7%
same,Population Membrane Permeable-Phenotype (%),[5],10%
same,Population Mitochondria Different-Phenotype (%),[5],10%
same,Population Mitotic Cells (%),[5],4%
same,Population Normal (%),[5],92%
same,Population Pyknosed Nuclei (%),[5],13%
same,Population Tubulin-Different-Phenotype (%),[5],6%
same,Total Cell Count,[5],200
same,Population Apoptotic (%),[6],94%
same,Population Fragmented Nuclei (%),[6],40%
same,Population Healthy Nuclei (%),[6],33%
same,Population Membrane Permeable-Phenotype (%),[6],16%
same,Population Mitochondria Different-Phenotype (%),[6],25%
same,Population Mitotic Cells (%),[6],5%
same,Population Pyknosed Nuclei (%),[6],25%
same,Population Tubulin-Different-Phenotype (%),[6],16%
same,Total Cell Count,[6],77
same,Population Apoptotic (%),[7],88%
same,Population Fragmented Nuclei (%),[7],37%
same,Population Healthy Nuclei (%),[7],50%
same,Population Hoechst High Intensity Objects (%),[7],11%
same,Population Membrane Permeable-Phenotype (%),[7],34%
same,Population Mitochondria Different-Phenotype (%),[7],40%
same,Population Mitotic Cells (%),[7],12%
same,Population Normal (%),[7],88%
same,Population Pyknosed Nuclei (%),[7],12%
same,Population Tubulin-Different-Phenotype (%),[7],37%
same,Total Cell Count,[7],229
same,Population Apoptotic (%),[8],95%
same,Population Fragmented Nuclei (%),[8],30%
same,Population Healthy Nuclei (%),[8],49%
same,Population Hoechst High Intensity Objects (%),[8],12%
same,Population Membrane Permeable-Phenotype (%),[8],43%
same,Population Mitochondria Different-Phenotype (%),[8],54%
same,Population Mitotic Cells (%),[8],4%
same,Population Normal (%),[8],87%
same,Population Pyknosed Nuclei (%),[8],20%
same,Population Tubulin-Different-Phenotype (%),[8],61%
same,Total Cell Count,[8],128
same,Population Apoptotic (%),[9],95%
same,Population Fragmented Nuclei (%),[9],56%
same,Population Healthy Nuclei (%),[9],22%
same,Population Hoechst High Intensity Objects (%),[9],16%
same,Population Membrane Permeable-Phenotype (%),[9],30%
same,Population Mitochondria Different-Phenotype (%),[9],14%
same,Population Mitotic Cells (%),[9],4%
same,Population Normal (%),[9],83%
same,Population Pyknosed Nuclei (%),[9],21%
same,Population Tubulin-Different-Phenotype (%),[9],26%
same,Total Cell Count,[9],227
same,Population Apoptotic (%),[10],100%
same,Population Fragmented Nuclei (%),[10],59%
same,Population Healthy Nuclei (%),[10],11%
same,Population Hoechst High Intensity Objects (%),[10],12%
same,Population Mitochondria Different-Phenotype (%),[10],20%
same,Population Mitotic Cells (%),[10],0%
same,Population Normal (%),[10],87%
same,Population Pyknosed Nuclei (%),[10],28%
same,Population Tubulin-Different-Phenotype (%),[10],10%
same,Total Cell Count,[10],99
same,Population Apoptotic (%),[11],94%
same,Population Fragmented Nuclei (%),[11],47%
same,Population Healthy Nuclei (%),[11],31%
same,Population Hoechst High Intensity Objects (%),[11],21%
same,Population Membrane Permeable-Phenotype (%),[11],43%
same,Population Mitochondria Different-Phenotype (%),[11],45%
same,Population Mitotic Cells (%),[11],5%
same,Population Normal (%),[11],78%
same,Population Pyknosed Nuclei (%),[11],21%
same,Population Tubulin-Different-Phenotype (%),[11],45%
same,Total Cell Count,[11],223
same,Population Apoptotic (%),[12],96%
same,Population Fragmented Nuclei (%),[12],50%
same,Population Healthy Nuclei (%),[12],25%
same,Population Hoechst High Intensity Objects (%),[12],23%
same,Population Membrane Permeable-Phenotype (%),[12],65%
same,Population Mitochondria Different-Phenotype (%),[12],34%
same,Population Mitotic Cells (%),[12],4%
same,Population Normal (%),[12],76%
same,Population Pyknosed Nuclei (%),[12],24%
same,Population Tubulin-Different-Phenotype (%),[12],65%
same,Total Cell Count,[12],134
C[C@@H]1CC(=O)Nc2cccc(-c3ccc4c(c3)c(-c3cnn(C)c3)nn4C)c2N1,Population Apoptotic (%),[1],92%
same,Population Fragmented Nuclei (%),[1],20%
same,Population Healthy Nuclei (%),[1],73%
same,Population Hoechst High Intensity Objects (%),[1],1%
same,Population Membrane Permeable-Phenotype (%),[1],7%
same,Population Mitochondria Different-Phenotype (%),[1],4%
same,Population Mitotic Cells (%),[1],7%
same,Population Normal (%),[1],98%
same,Population Pyknosed Nuclei (%),[1],6%
same,Population Tubulin-Different-Phenotype (%),[1],6%
same,Total Cell Count,[1],233
same,Population Apoptotic (%),[2],88%
same,Population Fragmented Nuclei (%),[2],16%
same,Population Healthy Nuclei (%),[2],75%
same,Population Membrane Permeable-Phenotype (%),[2],5%
same,Population Mitochondria Different-Phenotype (%),[2],2%
same,Population Mitotic Cells (%),[2],11%
same,Population Pyknosed Nuclei (%),[2],7%
same,Population Tubulin-Different-Phenotype (%),[2],2%
same,Total Cell Count,[2],116
same,Population Apoptotic (%),[3],86%
same,Population Fragmented Nuclei (%),[3],29%
same,Population Healthy Nuclei (%),[3],58%
same,Population Hoechst High Intensity Objects (%),[3],2%
same,Population Membrane Permeable-Phenotype (%),[3],11%
same,Population Mitochondria Different-Phenotype (%),[3],11%
same,Population Mitotic Cells (%),[3],13%
same,Population Normal (%),[3],97%
same,Population Pyknosed Nuclei (%),[3],12%
same,Population Tubulin-Different-Phenotype (%),[3],8%
same,Total Cell Count,[3],235
same,Population Apoptotic (%),[4],33%
same,Population Fragmented Nuclei (%),[4],21%
same,Population Healthy Nuclei (%),[4],74%
same,Population Hoechst High Intensity Objects (%),[4],1%
same,Population Membrane Permeable-Phenotype (%),[4],7%
same,Population Mitochondria Different-Phenotype (%),[4],7%
same,Population Mitotic Cells (%),[4],66%
same,Population Normal (%),[4],98%
same,Population Pyknosed Nuclei (%),[4],4%
same,Total Cell Count,[4],76
same,Population Apoptotic (%),[5],95%
same,Population Fragmented Nuclei (%),[5],20%
same,Population Healthy Nuclei (%),[5],71%
same,Population Hoechst High Intensity Objects (%),[5],2%
same,Population Membrane Permeable-Phenotype (%),[5],5%
same,Population Mitochondria Different-Phenotype (%),[5],2%
same,Population Mitotic Cells (%),[5],4%
same,Population Normal (%),[5],97%
same,Population Pyknosed Nuclei (%),[5],7%
same,Population Tubulin-Different-Phenotype (%),[5],2%
same,Total Cell Count,[5],294
same,Population Apoptotic (%),[6],100%
same,Population Fragmented Nuclei (%),[6],22%
same,Population Healthy Nuclei (%),[6],74%
same,Population Hoechst High Intensity Objects (%),[6],1%
same,Population Membrane Permeable-Phenotype (%),[6],1%
same,Population Mitochondria Different-Phenotype (%),[6],1%
same,Population Mitotic Cells (%),[6],0%
same,Population Normal (%),[6],98%
same,Population Pyknosed Nuclei (%),[6],4%
same,Population Tubulin-Different-Phenotype (%),[6],0%
same,Total Cell Count,[6],152
same,Population Apoptotic (%),[7],90%
same,Population Fragmented Nuclei (%),[7],24%
same,Population Healthy Nuclei (%),[7],63%
same,Population Hoechst High Intensity Objects (%),[7],4%
same,Population Membrane Permeable-Phenotype (%),[7],7%
same,Population Mitochondria Different-Phenotype (%),[7],6%
same,Population Mitotic Cells (%),[7],10%
same,Population Normal (%),[7],95%
same,Population Pyknosed Nuclei (%),[7],11%
same,Population Tubulin-Different-Phenotype (%),[7],3%
same,Total Cell Count,[7],266
same,Population Apoptotic (%),[8],83%
same,Population Fragmented Nuclei (%),[8],15%
same,Population Healthy Nuclei (%),[8],78%
same,Population Hoechst High Intensity Objects (%),[8],1%
same,Population Membrane Permeable-Phenotype (%),[8],6%
same,Population Mitochondria Different-Phenotype (%),[8],1%
same,Population Mitotic Cells (%),[8],16%
same,Population Normal (%),[8],98%
same,Population Pyknosed Nuclei (%),[8],6%
same,Population Tubulin-Different-Phenotype (%),[8],4%
same,Total Cell Count,[8],97
same,Population Apoptotic (%),[9],100%
same,Population Fragmented Nuclei (%),[9],19%
same,Population Healthy Nuclei (%),[9],73%
same,Population Hoechst High Intensity Objects (%),[9],1%
same,Population Membrane Permeable-Phenotype (%),[9],4%
same,Population Mitochondria Different-Phenotype (%),[9],2%
same,Population Mitotic Cells (%),[9],0%
same,Population Normal (%),[9],98%
same,Population Pyknosed Nuclei (%),[9],6%
same,Population Tubulin-Different-Phenotype (%),[9],3%
same,Total Cell Count,[9],437
same,Population Fragmented Nuclei (%),[10],13%
same,Population Healthy Nuclei (%),[10],77%
same,Population Membrane Permeable-Phenotype (%),[10],2%
same,Population Pyknosed Nuclei (%),[10],8%
same,Population Tubulin-Different-Phenotype (%),[10],2%
same,Total Cell Count,[10],224
same,Population Apoptotic (%),[11],100%
same,Population Fragmented Nuclei (%),[11],28%
same,Population Healthy Nuclei (%),[11],65%
same,Population Hoechst High Intensity Objects (%),[11],3%
same,Population Membrane Permeable-Phenotype (%),[11],8%
same,Population Mitochondria Different-Phenotype (%),[11],3%
same,Population Mitotic Cells (%),[11],0%
same,Population Normal (%),[11],96%
same,Population Pyknosed Nuclei (%),[11],5%
same,Population Tubulin-Different-Phenotype (%),[11],5%
same,Total Cell Count,[11],394
same,Population Fragmented Nuclei (%),[12],23%
same,Population Healthy Nuclei (%),[12],71%
same,Population Hoechst High Intensity Objects (%),[12],4%
same,Population Membrane Permeable-Phenotype (%),[12],3%
same,Population Mitochondria Different-Phenotype (%),[12],0%
same,Population Normal (%),[12],95%
same,Population Pyknosed Nuclei (%),[12],4%
same,Population Tubulin-Different-Phenotype (%),[12],3%
same,Total Cell Count,[12],149

# Reference: ChEMBL document CHEMBL5058577, “EUbOPEN Chemogenomics Library 2 (Multiplex)” (2022)
